{"source": "paper PMC6072596", "about": "(Molecular cancer therapeutics, 2018)", "key": {"pS1981ATM": {"biological_target": "pS1981ATM (Homo sapiens, UniProt Q13315)", "sequence (Q13315 whole entry)": "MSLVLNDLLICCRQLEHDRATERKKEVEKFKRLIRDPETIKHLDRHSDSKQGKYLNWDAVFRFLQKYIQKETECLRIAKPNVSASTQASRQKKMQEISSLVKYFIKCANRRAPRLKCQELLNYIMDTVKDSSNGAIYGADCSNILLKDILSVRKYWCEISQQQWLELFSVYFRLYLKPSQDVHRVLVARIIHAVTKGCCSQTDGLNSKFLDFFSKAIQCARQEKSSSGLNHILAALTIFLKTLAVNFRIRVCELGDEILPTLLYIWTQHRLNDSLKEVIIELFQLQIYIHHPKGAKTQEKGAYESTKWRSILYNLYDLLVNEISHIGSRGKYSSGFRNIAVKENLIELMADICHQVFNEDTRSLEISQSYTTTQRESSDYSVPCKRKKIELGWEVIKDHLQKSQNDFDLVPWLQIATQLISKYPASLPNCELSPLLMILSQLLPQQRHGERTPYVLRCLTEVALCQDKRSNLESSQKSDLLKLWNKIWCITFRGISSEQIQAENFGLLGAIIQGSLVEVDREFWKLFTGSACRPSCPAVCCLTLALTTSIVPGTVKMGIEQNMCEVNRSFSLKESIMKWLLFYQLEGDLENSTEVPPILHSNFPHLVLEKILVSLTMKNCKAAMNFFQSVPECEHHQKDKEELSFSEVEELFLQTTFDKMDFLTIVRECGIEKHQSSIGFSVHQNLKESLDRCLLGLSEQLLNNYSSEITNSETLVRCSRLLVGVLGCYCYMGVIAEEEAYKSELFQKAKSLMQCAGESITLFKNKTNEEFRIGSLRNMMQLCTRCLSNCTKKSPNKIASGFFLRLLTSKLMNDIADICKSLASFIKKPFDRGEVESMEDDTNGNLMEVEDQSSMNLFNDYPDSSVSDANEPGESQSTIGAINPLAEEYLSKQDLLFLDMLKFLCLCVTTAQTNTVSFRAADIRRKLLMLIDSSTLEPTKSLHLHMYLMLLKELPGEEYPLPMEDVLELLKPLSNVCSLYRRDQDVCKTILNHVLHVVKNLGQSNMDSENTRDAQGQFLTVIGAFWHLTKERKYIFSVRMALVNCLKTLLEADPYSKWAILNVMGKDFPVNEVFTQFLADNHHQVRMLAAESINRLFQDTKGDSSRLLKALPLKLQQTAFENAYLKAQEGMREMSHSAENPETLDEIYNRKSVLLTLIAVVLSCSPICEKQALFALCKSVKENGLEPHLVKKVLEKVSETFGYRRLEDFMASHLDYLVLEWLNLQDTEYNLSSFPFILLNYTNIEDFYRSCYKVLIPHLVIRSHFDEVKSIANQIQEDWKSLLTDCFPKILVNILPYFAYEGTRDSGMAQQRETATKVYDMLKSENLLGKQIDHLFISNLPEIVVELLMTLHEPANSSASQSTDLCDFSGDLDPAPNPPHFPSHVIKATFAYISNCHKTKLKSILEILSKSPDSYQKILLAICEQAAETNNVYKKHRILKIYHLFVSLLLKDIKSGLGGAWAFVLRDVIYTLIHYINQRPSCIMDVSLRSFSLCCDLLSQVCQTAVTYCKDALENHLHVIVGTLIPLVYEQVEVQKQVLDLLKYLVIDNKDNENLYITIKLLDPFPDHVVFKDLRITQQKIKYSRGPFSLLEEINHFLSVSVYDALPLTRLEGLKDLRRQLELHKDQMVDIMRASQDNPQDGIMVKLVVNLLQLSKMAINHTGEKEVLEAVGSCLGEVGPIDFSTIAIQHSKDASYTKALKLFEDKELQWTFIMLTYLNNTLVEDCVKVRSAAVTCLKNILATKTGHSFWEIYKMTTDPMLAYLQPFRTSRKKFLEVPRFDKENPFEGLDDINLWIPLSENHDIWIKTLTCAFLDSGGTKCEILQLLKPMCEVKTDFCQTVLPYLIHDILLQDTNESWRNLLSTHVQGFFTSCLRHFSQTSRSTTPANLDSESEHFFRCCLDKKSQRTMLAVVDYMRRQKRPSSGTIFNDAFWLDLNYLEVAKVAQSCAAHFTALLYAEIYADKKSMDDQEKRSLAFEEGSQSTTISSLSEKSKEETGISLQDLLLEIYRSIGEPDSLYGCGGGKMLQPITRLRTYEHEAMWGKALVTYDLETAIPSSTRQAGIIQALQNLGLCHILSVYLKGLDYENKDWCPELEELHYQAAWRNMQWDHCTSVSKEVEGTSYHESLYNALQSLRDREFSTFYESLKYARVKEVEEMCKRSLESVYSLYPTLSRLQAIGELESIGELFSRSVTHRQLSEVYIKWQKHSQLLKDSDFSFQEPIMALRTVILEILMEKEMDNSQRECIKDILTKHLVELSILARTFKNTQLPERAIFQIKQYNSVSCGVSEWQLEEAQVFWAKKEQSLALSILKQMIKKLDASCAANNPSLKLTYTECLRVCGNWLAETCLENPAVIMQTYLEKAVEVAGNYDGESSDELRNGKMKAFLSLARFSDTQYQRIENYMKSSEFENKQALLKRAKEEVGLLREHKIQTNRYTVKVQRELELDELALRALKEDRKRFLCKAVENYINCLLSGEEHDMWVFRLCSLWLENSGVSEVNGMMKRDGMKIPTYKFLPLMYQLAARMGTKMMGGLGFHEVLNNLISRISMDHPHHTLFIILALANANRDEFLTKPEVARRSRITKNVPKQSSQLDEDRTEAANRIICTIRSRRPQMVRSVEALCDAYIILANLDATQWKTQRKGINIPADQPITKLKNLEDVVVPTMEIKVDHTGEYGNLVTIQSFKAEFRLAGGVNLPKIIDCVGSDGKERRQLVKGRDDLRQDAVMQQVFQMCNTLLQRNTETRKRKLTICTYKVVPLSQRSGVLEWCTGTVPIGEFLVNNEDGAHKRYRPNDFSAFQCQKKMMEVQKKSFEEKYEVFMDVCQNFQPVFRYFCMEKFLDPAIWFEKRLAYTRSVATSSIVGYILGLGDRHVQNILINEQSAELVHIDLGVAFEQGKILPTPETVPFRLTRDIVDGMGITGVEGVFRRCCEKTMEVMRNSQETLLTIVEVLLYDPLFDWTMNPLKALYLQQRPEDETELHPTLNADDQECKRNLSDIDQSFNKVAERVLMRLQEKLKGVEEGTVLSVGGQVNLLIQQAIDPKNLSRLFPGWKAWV", "assay": "ATM cell assay", "type": "cell-based", "conditions": "read-out: pS1981ATM IC50 (ATM cell IC50)"}, "ATR": {"biological_target": "ATR (Homo sapiens, UniProt Q13535)", "assay": "Kinase selectivity, biochemical PIKK enzyme activity: ATR"}, "[1]": {"assay": "Mouse oral exposure: plasma and brain", "type": "in vivo", "conditions": "from Kpuu of Table 1"}, "Cell permeability": {"assay": "Cell permeability", "type": "in vitro ADME"}, "GL261 orthotopic glioma": {"tested_on": "GL261 orthotopic glioma", "assay": "Syngeneic orthotopic mouse glioma model GL261/C57bl6, survival with radiation", "type": "in vivo"}, "[2]": {"tested_on": "human glioma cell lines LN18, U1242, T98G, DBTRG, U87MG", "assay": "Radiosurvival of human glioma cell line panel with AZ32", "type": "cell-based", "conditions": "LN18, U1242, T98G (mutant p53), U87MG (wild-type p53)"}, "[3]": {"tested_on": "pp53 (S15), pKAP1 (S824) in mouse glioma GL261 cells", "assay": "Western blotting of DDR in GL261 cells", "type": "cell-based", "conditions": "5 Gy, AZ32 0.3, 1 or 3 µM", "summary_of_the_method": "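Mouse GL261 glioma cells, grown in DMEM with 10% FBS, got 5 Gy or no irradiation plus test compound (0.3, 1 or 3 µM), reference ATM inhibitor (3 µM) or neither. Extracts were western blotted for p-p53 Ser15 and p-KAP1 Ser824, with GAPDH or KAP1 as loading controls. Detection used Dylight-800 anti-rabbit and Alexa Fluor-680 anti-mouse secondaries.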"}, "mouse GL261 cells": {"tested_on": "mouse GL261 cells", "assay": "Radiosurvival colony-forming assay, GL261", "type": "cell-based", "conditions": "AZ32 3 µM, 2 and 4 Gy", "summary_of_the_method": "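Clonogenic radiosurvival in mouse GL261 cells grown in DMEM with 10% FBS. Cells were diluted and plated, exposed to test compound 3 µM or not, and irradiated at 0, 2 or 4 Gy. After about 2 weeks, colonies were stained with crystal violet and those of more than 50 cells were counted.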"}, "[4]": {"tested_on": "intracranial NCI-H2228 (BM) tumors", "assay": "NCI-H2228 non-small cell lung cancer brain metastasis model, survival", "type": "in vivo, mouse", "conditions": "nude mice, AZ32 50 mg/kg BID", "summary_of_the_method": "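Luciferase-expressing NCI-H2228 lung cancer cells, grown in DMEM with 10% FBS, were implanted in the brains of nude mice. Mice were randomized to vehicle, radiation alone, test compound 50 mg/kg BID alone, or test compound plus radiation. Tumours were tracked by bioluminescence imaging and survival was followed.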"}, "[5]": {"assay": "Tolerability of AZ32 plus head irradiation in mice", "type": "in vivo", "conditions": "C57bl6 mice, AZ32 and 2×5 Gy conformal SARRP"}, "U87/shp53 cells [6]": {"tested_on": "U87/shp53 cells", "assay": "Radiosensitization of U87/shp53 versus parental U87/puro cells", "type": "cell-based, human", "conditions": "AZ32 3 µM"}, "U87/shp53 cells [7]": {"tested_on": "U87/shp53 cells", "assay": "Live cell imaging of aberrant mitoses in U87/shp53 versus parental cells", "type": "cell-based, human", "conditions": "AZ32 3 µM, 5 Gy, time-lapse 16 hrs", "summary_of_the_method": "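U87 cells expressing H2B-mCherry and EGFP-Centrin2 were transduced with shp53 pLKO.1 puro or pBabe-puro, puromycin-selected and FACS-sorted mCherry+/EGFP+. They were grown 48–72 hr on glass-bottom dishes, given test compound 3 µM before 5 Gy, then imaged by spinning-disk confocal every 7 min from 2 hr post-IR for 16 hr. Aberrant mitoses were scored visually from chromatin and/or centrosome morphology.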"}, "[8]": {"tested_on": "human HCT116 colon carcinoma cells", "assay": "Aberrant mitoses in isogenic HCT116 cells", "type": "cell-based", "conditions": "HCT116 p53−/− cells"}, "[9]": {"tested_on": "human HCT116 colon carcinoma cells", "assay": "CFA radiosurvival of isogenic HCT116 cells", "type": "cell-based", "conditions": "HCT116 p53+/+ cells versus mutant p53 cells"}, "mouse GL261 glioma cells": {"tested_on": "mouse GL261 glioma cells", "assay": "Mitotic catastrophe triple staining", "type": "cell-based", "conditions": "24 hr", "summary_of_the_method": "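GL261 cells on chamber slides (DMEM, 10% FBS, 37°C, 5% CO2) were treated with test compound 3 µM and/or 2 Gy, or left untreated. Fixed at 24 hr and immunostained for γ-H2AX, p-(S10)-histone H3 and cleaved caspase 3, with DAPI counterstain; confocal imaging. Triple-positive cells were counted as mitotic catastrophe and expressed as a fraction of all cells.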"}, "human glioma T98G cells": {"tested_on": "human glioma T98G cells", "assay": "Radiosurvival colony-forming ability", "type": "cell-based", "conditions": "compared with KU-60019", "summary_of_the_method": "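T98G human glioma cells came from ATCC and grew in DMEM with 10% FBS and penicillin-streptomycin at 37°C, 5% CO2. Cultures were kept no longer than 2 months and tested mycoplasma-negative. Radiosensitization was scored as colony-forming ability after irradiation, with a reference ATM inhibitor run alongside.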"}, "[10]": {"tested_on": "ATM targets including p53-S15, KAP1-S824, and ATM auto-phosphorylation at S1981", "assay": "Western blotting of ATM target phosphorylation", "type": "cell-based", "conditions": "western blot", "summary_of_the_method": "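Mouse GL261 cells were irradiated (5 Gy) or not and exposed to test compound 0.3, 1 or 3 µM, or KU-60019 3 µM as reference ATM inhibitor, or neither. Extracts were western blotted for p-p53 S15 and p-KAP1 S824, with GAPDH or KAP1 as loading controls, using Dylight-800 anti-rabbit and Alexa Fluor-680 anti-mouse secondaries.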"}}, "note": "“And” between values parts separate entries of the source, which are not always exact repeats. Equal values may be shown once."}
{"smiles": "CNC(=O)c1ccc(-c2cnc3cnc(-c4ccccc4)cn23)cc1", "note": "[AZ32]", "values": [{"measurement": "IC50", "setting": "pS1981ATM", "result": 310, "unit": "nM"}, {"measurement": "Selectivity over ATR", "setting": "ATR", "result": "adequate selectivity over ATR"}, {"measurement": "Enhancement of BBB penetration over AZ31", "setting": "[1]", "result": 8.7, "unit": "fold"}, {"measurement": "Cell permeability", "setting": "Cell permeability", "result": "high cell permeability"}, {"measurement": "Survival versus radiation alone", "setting": "GL261 orthotopic glioma; AZ32 200 mg/kg p.o. QD, whole-head 137-Cs irradiation 4×2.5 Gy", "result": "significantly (p = 0.019) prolonged the survival"}, {"measurement": "Radiosensitization of human glioma cell line panel", "setting": "[2]", "result": "all radiosensitized in vitro"}, {"measurement": "Block of phosphorylation of p53 and KAP-1 after radiation", "setting": "[3]", "result": "blocked the phosphorylation of p53 and KAP-1 after radiation"}, {"measurement": "Radiosensitization in radiosurvival colony-forming assay", "setting": "mouse GL261 cells", "result": "became more radiosensitive"}, {"measurement": "Survival of mice, AZ32 in combination with radiation", "setting": "[4]", "result": "survived much longer than mice in the radiation alone or AZ32 alone groups"}, {"measurement": "Radiation toxicity", "setting": "[5]", "result": "did not notice any radiation toxicity"}, {"measurement": "Sensitivity of U87/shp53 cells to AZ32 radiosensitization relative to parental cells", "setting": "U87/shp53 cells [6]", "result": "2–4 fold"}, {"measurement": "Aberrant mitoses in shp53 cells relative to parental cells", "setting": "U87/shp53 cells [7]", "result": "4.2 fold and ~ 4 fold"}, {"measurement": "Aberrant mitoses and polyploidy cells on addition of AZ32 before IR", "setting": "[8]", "result": "almost a doubling of aberrant mitoses and polyploidy cells"}, {"measurement": "Sensitivity to AZ32 and radiation by CFA", "setting": "[9]", "result": "more sensitive to AZ32 and radiation compared to mutant p53 cells"}, {"measurement": "Triple+ cells (mitotic catastrophe) of all cells", "setting": "mouse GL261 glioma cells; AZ32 3 µM and radiation 2 Gy", "result": 4, "unit": "%"}, {"measurement": "Mitotic catastrophe in AZ32+IR over IR alone", "setting": "mouse GL261 glioma cells; AZ32 3 µM, 2 Gy", "result": 4, "unit": "fold"}]}
{"smiles": "COCc1ccc(-c2ccc3ncc(C(N)=O)c(N[C@H](C)C4CCOCC4)c3c2)cn1", "note": "[AZ31, 6-[6-(methoxymethyl)-3-pyridinyl]-4-([(1R)-1-(tetrahydro-2H-pyran-4-yl)ethyl]amino)-3-quinolinecarboxamide]", "values": [{"measurement": "Radiosensitization by colony-forming ability", "setting": "human glioma T98G cells", "result": "radiosensitized cells to a similar extent as KU-60019"}, {"measurement": "Block of phosphorylation of ATM targets", "setting": "[10]; p53-S15, KAP1-S824, ATM S1981", "result": "effectively blocked phosphorylation"}, {"measurement": "Potency compared to KU-60019 in blocking ATM target phosphorylation", "setting": "[10]; lanes 2–6", "result": "at least 10 fold"}, {"measurement": "Radiosensitization of GL261 tumors", "setting": "GL261 orthotopic glioma; administered orally, prolonged low radiation dose treatment schedule", "result": "unable to significantly radiosensitize tumors"}]}
{"smiles": "C[C@@H]1CN(CC(=O)Nc2ccc3c(c2)Cc2cccc(-c4cc(=O)cc(N5CCOCC5)o4)c2S3)C[C@H](C)O1", "note": "[KU-60019, reference compound]", "values": [{"measurement": "Radiosensitization of GL261 tumors", "setting": "GL261 orthotopic glioma; administered intra-tumorally by CED immediately prior to radiation", "result": "radiosensitized by KU-60019 (p = 0.0001)"}]}
